In publication PMC7050655 (ChemistryOpen, 2020):

Columns and labels:
IRAP from CHO cells = target: T1, IRAP from CHO cells (Cricetulus griseus, UniProt A0A8C2M8D5); assay: IRAP inhibition, membrane preparations from CHO cells, L-Leu-pNA cleavage; format: biochemical, Chinese hamster
T1 sequence (A0A8C2M8D5 1-1025): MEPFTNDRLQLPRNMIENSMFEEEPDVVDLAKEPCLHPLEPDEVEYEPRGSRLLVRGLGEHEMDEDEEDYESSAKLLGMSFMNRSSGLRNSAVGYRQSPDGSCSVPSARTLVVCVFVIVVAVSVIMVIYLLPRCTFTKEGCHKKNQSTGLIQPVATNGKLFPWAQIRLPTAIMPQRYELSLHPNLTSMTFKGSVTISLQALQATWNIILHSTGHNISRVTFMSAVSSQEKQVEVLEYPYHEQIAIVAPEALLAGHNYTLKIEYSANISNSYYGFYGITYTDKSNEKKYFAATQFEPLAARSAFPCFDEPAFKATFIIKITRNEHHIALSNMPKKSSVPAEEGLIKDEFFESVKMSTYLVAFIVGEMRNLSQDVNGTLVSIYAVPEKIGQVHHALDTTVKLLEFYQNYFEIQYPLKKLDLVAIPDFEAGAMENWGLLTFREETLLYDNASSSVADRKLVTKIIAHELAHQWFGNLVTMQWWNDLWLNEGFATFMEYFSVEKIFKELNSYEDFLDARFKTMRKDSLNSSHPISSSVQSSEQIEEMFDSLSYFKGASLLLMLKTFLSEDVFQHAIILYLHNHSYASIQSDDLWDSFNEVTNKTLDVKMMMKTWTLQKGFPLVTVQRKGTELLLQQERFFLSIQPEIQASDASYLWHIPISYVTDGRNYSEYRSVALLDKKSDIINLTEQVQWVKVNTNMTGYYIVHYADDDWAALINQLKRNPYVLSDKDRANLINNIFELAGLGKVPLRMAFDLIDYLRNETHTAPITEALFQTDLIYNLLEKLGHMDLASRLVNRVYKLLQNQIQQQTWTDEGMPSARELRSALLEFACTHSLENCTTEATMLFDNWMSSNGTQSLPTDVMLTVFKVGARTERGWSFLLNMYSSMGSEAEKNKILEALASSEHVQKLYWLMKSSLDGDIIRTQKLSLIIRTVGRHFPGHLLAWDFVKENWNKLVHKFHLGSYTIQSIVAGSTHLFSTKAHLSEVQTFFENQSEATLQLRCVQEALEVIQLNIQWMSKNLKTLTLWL

Human plasma stability = format: in vitro ADME; conditions: after 18 h incubation
Outline: (§1)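 Part of an automated 96-well profiling panel run in […], reporting fraction unbound and compound stability (% remaining after 18 h). Read-out by UPLC-MS/MS. Values are mean and SD from three independent test occasions.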

[1] = target: human aminopeptidase N overexpressed in HEK293 cells (Homo sapiens, UniProt P15144); format: biochemical; conditions: for specificity for IRAP over human APN: IRAP versus human APN; for pIC50: human aminopeptidase N overexpressed in HEK293 cells
Chain of human aminopeptidase N overexpressed in HEK293 cells (P15144 whole entry): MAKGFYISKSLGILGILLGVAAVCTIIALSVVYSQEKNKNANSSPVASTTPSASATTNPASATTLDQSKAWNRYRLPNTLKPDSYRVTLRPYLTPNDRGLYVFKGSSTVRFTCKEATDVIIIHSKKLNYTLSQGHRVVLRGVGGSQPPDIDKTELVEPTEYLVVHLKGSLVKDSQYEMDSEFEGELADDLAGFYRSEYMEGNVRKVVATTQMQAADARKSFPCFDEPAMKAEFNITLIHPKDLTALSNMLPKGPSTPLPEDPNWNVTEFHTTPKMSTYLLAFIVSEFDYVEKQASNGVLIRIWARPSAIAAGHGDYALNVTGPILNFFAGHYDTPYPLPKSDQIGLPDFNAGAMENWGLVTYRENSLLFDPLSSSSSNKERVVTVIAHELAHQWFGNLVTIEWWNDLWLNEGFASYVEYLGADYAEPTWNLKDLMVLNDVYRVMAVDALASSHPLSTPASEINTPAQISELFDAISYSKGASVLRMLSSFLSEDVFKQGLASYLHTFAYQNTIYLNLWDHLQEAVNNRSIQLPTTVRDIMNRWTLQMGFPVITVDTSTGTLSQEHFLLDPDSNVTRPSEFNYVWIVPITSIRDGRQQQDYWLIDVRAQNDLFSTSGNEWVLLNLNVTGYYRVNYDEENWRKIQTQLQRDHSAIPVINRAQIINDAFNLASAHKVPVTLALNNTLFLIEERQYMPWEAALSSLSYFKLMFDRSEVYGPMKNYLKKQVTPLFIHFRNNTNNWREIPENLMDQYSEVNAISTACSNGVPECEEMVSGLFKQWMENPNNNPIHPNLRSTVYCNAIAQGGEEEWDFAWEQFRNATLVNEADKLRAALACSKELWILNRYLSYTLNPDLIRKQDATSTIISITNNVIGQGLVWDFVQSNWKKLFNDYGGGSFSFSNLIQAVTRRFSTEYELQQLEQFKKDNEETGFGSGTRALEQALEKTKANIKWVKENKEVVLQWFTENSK
Outline: (§2)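 HEK293T suspension cells were grown in Freestyle medium (37 °C, 8 % CO2, shaken) and transfected with PEI (2 μg/10^6 cells). Plasmid per 10^6 cells was 1.1 μg for human IRAP and 0.7 μg for human APN. Cells were harvested at 48 h. Membranes were prepared as for CHO cells, stored at −80 °C, Dounce-homogenised and diluted in assay buffer. The set-up matched the CHO assay: 1 mM L-Leu-pNA, pH 7.4 Tris/NaCl/PMSF buffer, 405 nm absorbance.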

[2] = Metabolic stability in rat hepatocytes; format: in vitro ADME; conditions: for hepatocyte CLint: Rat hep. Clint (rat hepatocytes intrinsic clearance), rat hepatocytes; for half-life: Rat hep. t 1/2, rat hepatocytes
Outline: (§3)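 Part of an automated 96-well preclinical profiling panel with UPLC-MS/MS read-out. Values are mean and SD from three independent test occasions.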

[3] = target: human membrane bound IRAP overexpressed in HEK293 cells (Homo sapiens, UniProt Q9UIQ6); format: biochemical
Chain of human membrane bound IRAP overexpressed in HEK293 cells (Q9UIQ6 whole entry): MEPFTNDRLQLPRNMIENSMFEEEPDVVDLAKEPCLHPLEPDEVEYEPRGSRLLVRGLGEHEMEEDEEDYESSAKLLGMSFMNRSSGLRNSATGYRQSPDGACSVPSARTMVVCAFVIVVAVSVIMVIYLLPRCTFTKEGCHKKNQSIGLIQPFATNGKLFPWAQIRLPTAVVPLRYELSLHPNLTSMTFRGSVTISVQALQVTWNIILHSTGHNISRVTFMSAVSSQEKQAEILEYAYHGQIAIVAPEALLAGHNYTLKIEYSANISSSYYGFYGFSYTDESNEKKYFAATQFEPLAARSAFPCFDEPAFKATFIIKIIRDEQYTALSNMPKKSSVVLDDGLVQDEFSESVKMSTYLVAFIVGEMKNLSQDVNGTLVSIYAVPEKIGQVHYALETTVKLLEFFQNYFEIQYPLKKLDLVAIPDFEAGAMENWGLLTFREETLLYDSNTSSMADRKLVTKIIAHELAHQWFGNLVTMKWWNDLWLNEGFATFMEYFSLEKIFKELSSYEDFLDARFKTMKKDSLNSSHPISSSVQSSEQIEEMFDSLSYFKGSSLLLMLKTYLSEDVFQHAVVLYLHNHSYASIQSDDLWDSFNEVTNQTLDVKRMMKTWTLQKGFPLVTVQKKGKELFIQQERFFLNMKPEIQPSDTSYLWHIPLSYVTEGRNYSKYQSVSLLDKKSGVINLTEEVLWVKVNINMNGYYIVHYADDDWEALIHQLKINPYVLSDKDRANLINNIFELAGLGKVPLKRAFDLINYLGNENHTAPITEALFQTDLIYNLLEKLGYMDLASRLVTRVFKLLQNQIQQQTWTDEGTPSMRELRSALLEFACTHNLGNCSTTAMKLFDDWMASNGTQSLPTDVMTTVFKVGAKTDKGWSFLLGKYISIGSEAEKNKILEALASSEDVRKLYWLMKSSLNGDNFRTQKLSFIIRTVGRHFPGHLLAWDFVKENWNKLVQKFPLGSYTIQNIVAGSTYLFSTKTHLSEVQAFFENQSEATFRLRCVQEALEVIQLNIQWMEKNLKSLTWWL
Outline: as §2

[4] = Human plasma protein binding; format: in vitro ADME; conditions: PPB (human protein plasma binding)
Outline: as §1

[5] = Metabolic stability in human liver microsomes; format: in vitro ADME
Outline: as §3

IRAP = target: T2, IRAP (Cricetulus griseus, UniProt A0A8C2M8D5); assay: Enzyme kinetics / competition studies with varied L-Leu-pNA substrate; format: biochemical; conditions: enzyme kinetics experiments
T2 sequence (A0A8C2M8D5 1-1025): T1 sequence (A0A8C2M8D5 1-1025)
Outline: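 Inhibitor was serially diluted (39 nM–150 μM), with four technical replicates per substrate level. Absorbance at 405 nm was read every ten minutes. The 150 μM slope defined maximal inhibition and was subtracted. Rates were fitted to uncompetitive, competitive and non-competitive models and compared; per-concentration Michaelis-Menten fits were also made.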

SMILES | decrease of activity compared to compound 1 (IRAP from CHO cells) | Plasma stab (human plasma stability) (Human plasma stability) [% compound remaining] | specificity for IRAP over human APN [1] | pIC50 [1] | hepatocyte CLint [2] [µL/min/1e6 cells] | half-life [2] [min] | IC50 [3] [µM] | fraction unbound [4] | half-life [5] [min] | microsomal CLint [5] [µL/min/mg] | mode of inhibition versus L-Leu-pNA (IRAP) | loss of activity on hIRAP compared to IRAP from CHO-cells ([3]; hIRAP versus CHO IRAP) [fold]
COc1ccc2c(c1)C1(Nc3ccccc3C(=O)N1c1ccc(C)cc1)C(=O)N2C (stereo not shown) [Compound 9, 5‐Methoxy‐1‐methyl‐3′‐(p‐tolyl)‐1′H‐spiro[indoline‐3,2′‐quinazoline]‐2,4′(3′H)‐dione] | tenfold | – | – | – | – | – | – | – | – | – | – | –
CCCCN1C(=O)c2ccccc2NC12C(=O)N(C)c1ccc(Br)cc12 (stereo not shown) [Compound 38, 5‐Bromo‐3′‐butyl‐1‐methyl‐1′H‐spiro[indoline‐3,2′‐quinazoline]‐2,4′(3′H)‐dione] | – | 105±7 | – | – | 248 ± 5 | 2.8 ± 0.06 | – | 0.019 ± 0.004 | < 2.3 | > 300 | – | –
CN(C)CCN1C(=O)c2ccccc2NC12C(=O)N(C)c1ccc(Br)cc12 (stereo not shown) [Compound 40, 5‐Bromo‐3′‐(2‐(dimethylamino)ethyl)‐1‐methyl‐1′H‐spiro[indoline‐3,2′‐quinazoline]‐2,4′(3′H)‐dione] | – | 95±2 | specificity for IRAP over human APN | Inactive | 136 ± 22 | 5.2 ± 0.9 | 39.8 | 0.4 ± 0.04 | 8.6 ± 1 | 81 ± 10 | – | –
CCc1ccccc1-c1ccc2c(c1)C1(Nc3ccccc3C(=O)N1c1ccc(C)cc1)C(=O)N2C (stereo not shown) [Compound 15, 5‐(2‐Ethylphenyl)‐1‐methyl‐3′‐(p‐tolyl)‐1′H‐spiro[indoline‐3,2′‐quinazoline]‐2,4′(3′H)‐dione] | – | 102±25 | – | – | > 300 | < 2.3 | – | 0.0025 to 0.032 | < 2.3 | > 300 | – | –
Cc1ccc(N2C(=O)c3ccccc3NC23C(=O)N(C)c2ccc([N+](=O)[O-])cc23)cc1 (stereo not shown) [Compound 7, 1‐Methyl‐5‐nitro‐3′‐(p‐tolyl)‐1′H‐spiro[indoline‐3,2′‐quinazoline]‐2,4′(3′H)‐dione] | – | 100±5 | specificity for IRAP over human APN | completely inactive | 114 ± 4 | 6.1 ± 0.2 | 31.6 | 0.098 ± 0.02 | < 2.3 | > 300 | – | 10 to 15
Cc1ccc(N2C(=O)c3ccccc3NC23C(=O)N(C)c2ccc(C)cc23)cc1 (stereo not shown) [Compound 10, 1,5‐Dimethyl‐3′‐(p‐tolyl)‐1′H‐spiro[indoline‐3,2′‐quinazoline]‐2,4′(3′H)‐dione] | tenfold | – | – | – | – | – | – | – | – | – | – | –

Now from value to compound:

decrease of activity compared to compound 1 (IRAP from CHO cells) | Plasma stab (human plasma stability) (Human plasma stability) [% compound remaining] | specificity for IRAP over human APN [1] | pIC50 [1] | hepatocyte CLint [2] [µL/min/1e6 cells] | half-life [2] [min] | IC50 [3] [µM] | fraction unbound [4] | half-life [5] [min] | microsomal CLint [5] [µL/min/mg] | mode of inhibition versus L-Leu-pNA (IRAP) | loss of activity on hIRAP compared to IRAP from CHO-cells ([3]; hIRAP versus CHO IRAP) [fold] | SMILES
– | 98±3 | specificity for IRAP over human APN | Inactive | 132 ± 39 | 5.5 ± 1.4 | 12.6 | 0.041 ± 0.008 | < 2.3 | > 300 | – | – | CN1C(=O)C2(Nc3ccccc3C(=O)N2Cc2ccco2)c2cc(Br)ccc21 (stereo not shown) [Compound 37, 5‐Bromo‐3′‐(furan‐2‐ylmethyl)‐1‐methyl‐1′H‐spiro[indoline‐3,2′‐quinazoline]‐2,4′(3′H)‐dione]
– | – | specificity for IRAP over human APN | Inactive | – | – | 5.01 | – | – | – | uncompetitive inhibitor | – | CN1C(=O)C2(Nc3ccccc3C(=O)N2Cc2ccccc2)c2cc(Br)ccc21 (racemic) [Compound 32, 3′‐Benzyl‐5‐bromo‐1‐methyl‐1′H‐spiro[indoline‐3,2′‐quinazoline]‐2,4′(3′H)‐dione]
– | 99±1 | specificity for IRAP over human APN | Inactive | 91 ± 8 | 7.6 ± 0.6 | 50.1 | 0.14 ± 0.006 | < 2.3 | > 300 | – | – | COCCN1C(=O)c2ccccc2NC12C(=O)N(C)c1ccc(Br)cc12 (stereo not shown) [Compound 39, 5‐Bromo‐3′‐(2‐methoxyethyl)‐1‐methyl‐1′H‐spiro[indoline‐3,2′‐quinazoline]‐2,4′(3′H)‐dione]
– | 97±15 | specificity for IRAP over human APN | Inactive | 84 ± 14 | 8.5 ± 1.6 | 31.6 | 0.055 ± 0.004 | < 2.3 | > 300 | – | – | CN1C(=O)C2(Nc3ccccc3C(=O)N2Cc2cccnc2)c2cc(Br)ccc21 (stereo not shown) [Compound 36, 5‐Bromo‐1‐methyl‐3′‐(pyridin‐3‐ylmethyl)‐1′H‐spiro[indoline‐3,2′‐quinazoline]‐2,4′(3′H)‐dione]
